FGF22 binding: binders of human FGF22 protein, primary screen, FGF22 synaptogenesis inhibitor project, biophysical, thermal shift, single point | recombinant FGF22 thermal shift, SYPRO orange fluorescence; percent of sucrose octasulfate shift, DMSO zero | actives 1.5% (n = 340,000) | activity (Tm shift, normalised), % at 9.99 µM | AID 651658, 2012;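 active = mean Tm shift, scaled 0 neutral to 100 positive control, at about 1.3% or above, every replicate too, limit read from the data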
Target sequence (Q9HCT0 whole entry, looked up): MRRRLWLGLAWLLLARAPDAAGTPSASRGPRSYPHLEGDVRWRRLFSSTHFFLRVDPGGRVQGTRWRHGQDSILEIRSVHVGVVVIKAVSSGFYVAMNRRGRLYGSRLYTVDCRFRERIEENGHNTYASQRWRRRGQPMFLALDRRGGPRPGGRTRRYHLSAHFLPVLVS
PGC1a acetyl inh: inhibitors of PGC1a acetylation signal, primary screen, cell-based, U2OS, AlphaScreen, inhibitor mode | AlphaScreen anti-acetyl-lysine; with virally co-expressed GCN5 acetyltransferase | inhibition, % at 15.6 µM | actives 0.17% (n = 350,000) | AID 651687, 2012;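 active = every replicate shows inhibition of at least 40%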;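 also: 0% = neutral control wells and 100% = positive control wells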
Cneo AK release: Cryptococcus neoformans cell lysis inducers, primary screen, AK release luminescence, single concentration. C. neoformans lysis, adenylate kinase release luminescence, 4 h; normalised: neutral wells 0, clomiphene wells 100. lysis activity, % at 15 µM. actives 0.2% (n = 360,000). AID 651654, 2012;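 active = mean lysis activity across replicates of at least 80%, whatever share of replicates individually reach that level; inactive = mean lysis activity below 80%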
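Assay system: Cryptococcus neoformans yeast cells / Dosing: single-point compound dose / Timing: 4 h at 37 °C static, read 1 h later / Measured by: luminescence of released adenylate kinase using an AK detection reagent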
PglD inh: C. jejuni PglD acetyltransferase inhibitors, primary screen, biochemical, DTNB colorimetric, single point; purified PglD enzyme, DTNB colorimetric CoA detection; UDP-N-acetylbacillosamine N-acetyltransferase PglD (Campylobacter jejuni); actives 0.098% (n = 360,000); inhibition, % at 12.5 µM; in the data active = inhibition above about 16%, passing the limit was not always enough
Vif imaging: HIV Vif self-association inhibitors, primary screen, imaging, HEK293T, single point; HEK293T cells, Vif self-association by quenched fluorescence, 24 h; inhibition, % at 7.49 µM; actives 0.35% (n = 340,000); in the data active = inhibition above about 50%, passing the limit was not always enough
Ecoli rRNA inh: reduced GFP signal of wild-type E. coli, primary screen, bacterial rRNA inhibitor project, GFP/RFP fluorescence, OD600, single point. E. coli WT GFP vs humanized-ribosome RFP mutants, 24 h; active compounds read low; DMSO median 0, no signal -100. GFP signal change (wild-type ribosome), % (no concentration beside the values). actives 1.6% (n = 350,000);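 active = significant combined selectivity score with lowered wild-type GFP, culture density cut under 30%, mutant RFP and density less affected; inactive = any of these conditions unmet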
PglD confirm: PglD acetyltransferase inhibitors, confirmation, biochemical, DTNB absorbance, single point, cherry-picked samples | 320 tested, under 10 active | inhibition, % at 20 µM | shares compounds with PglD inh | Purified C. jejuni PglD, DTNB absorbance 412 nm;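 active = mean inhibition across replicates of at least 20% with every single replicate also at 20% or more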;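 also: initial rate of CoA release by acetyl transfer from AcCoA to the UDP-4-amino sugar; 0% = median of neutral control wells and 100% = median of positive control wells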
Starred values were filed as active, the others as inactive; ? = inconclusive; . = not tested or not shown. A selection: hits, their analogues and other compounds. The true share with any hit is near 2.9%.

SMILES | FGF22 binding | PGC1a acetyl inh | Cneo AK release | PglD inh | Vif imaging | Ecoli rRNA inh | PglD confirm
OC[C@H]1[C@H]2c3ccccc3NC[C@H]2N1Cc1ccccc1Cl | 0 | 10 | -3 | -2 | . | 1 | .
CCC(=O)N(C)C[C@H]1Oc2cc(-c3ccc(C#N)cc3)ccc2S(=O)(=O)N([C@H](C)CO)C[C@H]1C | 0 | 6 | 1 | 2 | . | -8 | .
CCc1ccc(N=C2NC(=O)/C(=C/c3cc(Br)c(OCC(=O)O)c(OC)c3)S2)cc1 | . | . | -1 | 27* | 9 | -6 | 20*
O=C(c1ccccc1)N1CC[C@@H]2[C@@H](CO)Nc3ccc(C#Cc4cccc(F)c4)cc3[C@@H]21 | 0 | 16 | 3 | -2 | . | -5 | .
CC(=O)Nc1nc(C)c(S(N)(=O)=O)s1 | . | -11 | -3 | 24* | -7 | . | -6
CCc1ccccc1NC(=O)C1CCN(C(=O)c2ccc([N+](=O)[O-])cc2)CC1 | 0 | -3 | -1 | 46* | -3 | 13 | 2
O=C1OCCC1Sc1nnc(-c2ccc(Br)cc2)o1 (stereo not given) | . | 14 | 0 | 34* | 6 | . | -3
CC1Cc2ccccc2N1C(=O)c1ccc(N2CCCC2)c([N+](=O)[O-])c1 (stereo not given) | 0 | 9 | 2 | 22* | -13 | -33 | 7
O=C(O)CNC(=S)N(Cc1ccccc1)Cc1cccs1 | 0 | -7 | . | . | -9 | -11 | .
CC(=O)Nc1ccc(SCC(=O)Nc2ccccc2-c2ccccc2)cc1 | 0 | -1 | -3 | 20* | -16 | -22 | -2
Nc1ncnc2c1ncn2[C@@H]1O[C@H](COS(=O)(=O)O)[C@@H](O)[C@H]1O | 0 | . | 1 | 0 | 1 | 7 | .
C/C=C/c1ccc([C@H]2[C@H]3CN(Cc4ccc(C(=O)OC)cc4)CC(=O)N3[C@H]2CO)cc1 | . | 6 | . | . | . | -3 | .
CCOc1ccc(-c2n[nH]c(C(=O)NN)c2C)cc1 | 0 | -3 | -2 | 83* | -17 | 4 | -6
CC(=O)NNC(=O)CCn1c2c(c3ccccc31)CCCC2 | 0 | 26 | 0 | -2 | -4 | 16 | .
O=C(NCC[C@H]1CC[C@H](NC(=O)C2CC2)[C@@H](CO)O1)Nc1ccc(C(F)(F)F)cc1 | 0 | 9 | -3 | -2 | . | -57 | .
Cc1noc(C)c1S(=O)(=O)N(C)C[C@@H]1OCCCC[C@@H](C)Oc2ccc(NS(=O)(=O)c3ccc(F)cc3)cc2C(=O)N([C@@H](C)CO)C[C@H]1C | 0 | -10 | 37 | -1 | . | 0 | .
COc1ccc(-c2cnnc(N/N=C/c3ccc(O)c(OC)c3)n2)cc1 | . | -11 | 1 | 26* | 1 | . | 6
CC(=O)Nc1sc2c(c1CN1CCN(C)CC1)CCCC2 | . | 3 | 7 | 59* | 5 | . | 1
Cc1ccccc1Cn1c(=O)n(Cc2ccco2)c(=O)c2ccccc21 | . | -23 | -3 | 42* | -7 | . | 7
C/C=C/c1ccc([C@@H]2[C@@H](CO)N(C(C)=O)C23CN(C(=O)NC2CCCCC2)C3)cc1 | 0 | 11 | . | . | . | 0 | .
COc1ccc(C(=O)Nc2ccc3c(c2)OC[C@@H](C)N(C(C)=O)C[C@@H](C)[C@@H](OC)CN(C)C3=O)cc1 | 0 | -5 | -1 | 0 | . | -2 | .
CCC(C)[C@H](NC(=O)NC1CC1)C(=O)O (stereo not given in full) | . | -6 | 1 | 27* | 7 | -8 | -4
O=C1N=C2SCCN2/C1=C\c1ccc(Cl)cc1 | . | 3 | -4 | 30* | -4 | . | -2
Cc1ccc(-c2[nH]c(-c3ccc(C(=O)O)cc3)nc2-c2ccccc2)cc1 | 0 | . | . | . | 5 | -13 | .
CO[C@H]1O[C@H](CO)[C@@H](OC(=O)Nc2cccc(F)c2)[C@H](OC(=O)Nc2ccccc2)[C@H]1OC(=O)Nc1ccccc1 | 0 | 6 | 6 | 4 | . | . | .
SMILES | FGF22 binding | PGC1a acetyl inh | Cneo AK release | PglD inh | Vif imaging | Ecoli rRNA inh | PglD confirm
O=C(O)C1CC2CCC1CC2 (stereo not given) | 0 | . | . | . | -8 | 13 | .
CCC(=O)N1CC(=O)N2[C@@H](CO)[C@H](c3ccc(C#CC4CCCCC4)cc3)[C@@H]2C1 | -1 | -1 | . | . | . | 5 | .
O=C(CN1CCCCC1)Nc1ccc(NC(=O)c2ccccc2Cl)cc1Cl | 0 | -2 | -1 | 20* | 0 | -32 | -2
C[C@@H]1CN([C@H](C)CO)C(=O)CCCn2nncc2CO[C@H]1CN(C)S(=O)(=O)c1ccccc1C#N | . | . | . | . | . | 2 | .
C[C@@H]1CN([C@H](C)CO)C(=O)c2cc(NS(=O)(=O)c3cn(C)cn3)ccc2O[C@@H](C)CCCCO[C@@H]1CN(C)S(=O)(=O)c1ccc(F)cc1 | 1 | 1 | 0 | 5 | . | -2 | .
COc1ccc(N2CCN(CCC(O)c3ccc4ccccc4c3)CC2)cc1 (stereo not given) | 0 | 3 | -1 | 29* | 3 | 1 | 1
COCCCNC(=O)c1cccc2c(-c3cccc(C(N)=O)c3)coc12 | 1 | -24 | -1 | 28* | 0 | -8 | -4
O=C(CNC(=O)c1ccco1)Nc1ccc(N2CCCCCC2)cc1 | 0 | 2 | -1 | 24* | -4 | . | -4
CN(C)C(=O)c1ccc(-c2ccc3n(c2=O)C[C@@H]2[C@@H](CO)[C@H](C(=O)NCCc4ccccc4)N[C@H]32)cc1 | 0 | . | 48 | 2 | . | 1 | .
O=C(COC(=O)Cn1nc(-c2ccccc2)oc1=O)Nc1ccc(F)cc1 | 0 | -5 | -1 | 1 | 11 | 12 | .
COc1ccc(OC)c(C(=O)CN2CCN(S(=O)(=O)c3ccc(Br)cc3)CC2)c1 | . | 1 | 8 | 21* | 10 | . | 3
O=C(OCc1cn([C@H]2CN(Cc3cccs3)[C@@H](c3ccccc3)C[C@@H]2O)nn1)c1ccccc1 | 0 | -2 | 0 | 0 | -4 | 0 | .
O=C1NC2(CCCCCC2)C(=O)N1Cc1cccc([N+](=O)[O-])c1 | 0 | 10 | -6 | 20* | 5 | 6 | 0
CCNCCNC(=O)c1c(O)c2cccc3c2n(c1=O)CCC3 | . | 9 | 1 | 22* | 0 | . | -16
O=c1[nH]c(/C=C/c2ccc([N+](=O)[O-])cc2)c([N+](=O)[O-])c(=O)[nH]1 | 0 | ? | 1 | -5 | 2 | 4 | .
CS(=O)(=O)N(CC(=O)NCCSc1ccccn1)c1cccc2ccccc12 | 0 | . | -1 | 20* | -13 | 6 | -3

Compound activity: PubChem BioAssay, Broad Institute
